Assay results: publication PMC11615718 (RSC Advances, 2024)
Where “and” joins values, the source holds several entries; their conditions need not be identical. Equal values may be shown once. Read-outs that look alike come from different tables or passages of the source.

How the values were obtained:
KCa2.2 = KCa2.2 (Rattus norvegicus, UniProt P70604); experiment: QPatch-HTX patch-clamp, KCa2.2; assay type: cell-based
Procedure, shortened: (§1)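 Automated whole-cell patch clamp on a QPatch-HTX. Test compound came from 10 mM DMSO stocks, diluted in fixed ratios into each channel's own extracellular solution, over 300 nM to 30 μM. Each current slope was the mean of five measurements at the end of each liquid period. Activation was normalised per cell to a saturating 30 μM activator applied before washout; otherwise currents were normalised to the last vehicle period. Hill fit used ≥3 cells.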

KCa2.3 = KCa2.3 (Homo sapiens, UniProt Q9UGI6); experiment: QPatch-HTX patch-clamp, KCa2.3; assay type: cell-based
Procedure, shortened: as §1

KCa3.1 channel = KCa3.1 channel (Homo sapiens, UniProt O15554+P0DP23); experiment: QPatch-HTX patch-clamp, KCa3.1 activation; assay type: cell-based
Procedure, shortened: as §1

[1] = up to 30 mg kg^−1 i.p., mice; cited from earlier work
[2] = tested on: small-conductance Ca2+-activated KCa2 channels; conditions: cited from earlier work
[3] = experimental mice; cited from earlier work
[4] = up to 30 mg kg^−1 i.p., Sprague-Dawley rats; cited from earlier work
[5] = Tissue biodistribution by LC-MS after 14-day dosing; assay type: in vivo, C57BL/6 mice; conditions: female, C57BL/6, mouse, ip, 30 mg kg^−1
Procedure, shortened: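 After 14 days of daily i.p. dosing (30 mg kg−1 in 3% DMSO/97% peanut oil), brain, kidney and liver were harvested at termination. Pre-weighed organs were homogenised in methanol:dichloromethane (1:1), held 30 min at 4 °C and spun 10 min at 14000 rpm, 4 °C. LC-MS used a C18 column at 40 °C and 0.3 mL min−1, with a water/acetonitrile (0.1% formic acid) gradient from 20% to 95% B over a 10 min run.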

[6] = 14-day i.p. tolerability in mice; assay type: in vivo, C57BL/6 mice; conditions: 30 mg kg^−1 i.p. daily for 14 days, female C57BL/6
Procedure, shortened: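 Female C57BL/6 mice (6–7 weeks old, n = 6 per group) got test compound at 6 mg mL−1 in 3% DMSO + 97% peanut oil. The preparation was thawed, heated to ~60 °C and cooled before dosing. Dose was ~100 μL i.p. (30 mg kg−1) once daily for 14 days; vehicle-injected controls. Body weight was taken every 2–4 days. At day 14, serum AST was measured by colorimetric kit, and organs were paraffin-embedded and H&E-stained.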

[7] = Solubility in DMSO by UV-Vis spectrophotometry; assay type: physicochemical
Procedure, shortened: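 Excess test compound (50 mg) was shaken in 500 μL DMSO at 1000 rpm for 24 h, then filtered through 0.22 μm and diluted 100-fold in DMSO. Concentration came from absorbance at the peak, read against a blank-corrected calibration curve at 345 nm. Standards were serial dilutions in DMSO from 0.5 to 0.007 mg mL−1.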

[8] = Plasma pharmacokinetics after single i.p. dose; assay type: in vivo, BALB/c mice; conditions: 30 mg kg^−1 i.p.
Procedure, shortened: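 Female BALB/c mice (7–9 weeks old, n = 4 per time point) received a single i.p. dose of 30 mg kg−1 in 3% DMSO + 97% peanut oil. Blood was taken at 0, 0.25, 0.5, 1, 2, 4, 8 and 24 h. Plasma (20 μL) was mixed with 60 μL methanol:dichloromethane (1:1), then test compound was quantified by LC-MS on a C18 column with a water/acetonitrile (0.1% formic acid) gradient.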

KCa3.1 channel, sequence (O15554 whole entry, one chain of several): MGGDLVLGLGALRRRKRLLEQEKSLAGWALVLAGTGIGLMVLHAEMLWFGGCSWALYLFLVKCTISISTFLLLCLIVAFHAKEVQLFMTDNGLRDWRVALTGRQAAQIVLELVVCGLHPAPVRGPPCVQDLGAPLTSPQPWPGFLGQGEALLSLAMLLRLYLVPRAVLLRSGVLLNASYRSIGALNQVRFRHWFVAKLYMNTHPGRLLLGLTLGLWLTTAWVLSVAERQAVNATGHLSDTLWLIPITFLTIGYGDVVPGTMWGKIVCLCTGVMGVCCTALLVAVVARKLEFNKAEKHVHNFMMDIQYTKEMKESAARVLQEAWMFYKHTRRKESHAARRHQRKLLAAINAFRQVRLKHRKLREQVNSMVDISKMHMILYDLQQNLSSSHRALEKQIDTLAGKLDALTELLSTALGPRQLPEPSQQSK
KCa2.2, sequence (P70604 whole entry): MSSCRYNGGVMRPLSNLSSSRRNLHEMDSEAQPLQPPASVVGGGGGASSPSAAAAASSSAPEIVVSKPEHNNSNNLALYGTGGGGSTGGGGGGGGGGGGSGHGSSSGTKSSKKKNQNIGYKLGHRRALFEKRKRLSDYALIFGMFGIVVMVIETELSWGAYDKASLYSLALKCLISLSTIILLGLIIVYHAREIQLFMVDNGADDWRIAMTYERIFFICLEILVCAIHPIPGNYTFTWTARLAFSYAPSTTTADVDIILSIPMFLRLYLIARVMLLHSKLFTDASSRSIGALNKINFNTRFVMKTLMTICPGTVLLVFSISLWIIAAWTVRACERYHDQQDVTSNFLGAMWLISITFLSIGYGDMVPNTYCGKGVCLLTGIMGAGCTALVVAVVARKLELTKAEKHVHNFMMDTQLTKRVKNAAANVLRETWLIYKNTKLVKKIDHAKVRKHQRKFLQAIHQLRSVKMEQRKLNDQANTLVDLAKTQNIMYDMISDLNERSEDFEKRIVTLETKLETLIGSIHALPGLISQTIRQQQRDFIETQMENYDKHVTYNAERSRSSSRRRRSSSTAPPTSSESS
KCa2.3, sequence (Q9UGI6 whole entry): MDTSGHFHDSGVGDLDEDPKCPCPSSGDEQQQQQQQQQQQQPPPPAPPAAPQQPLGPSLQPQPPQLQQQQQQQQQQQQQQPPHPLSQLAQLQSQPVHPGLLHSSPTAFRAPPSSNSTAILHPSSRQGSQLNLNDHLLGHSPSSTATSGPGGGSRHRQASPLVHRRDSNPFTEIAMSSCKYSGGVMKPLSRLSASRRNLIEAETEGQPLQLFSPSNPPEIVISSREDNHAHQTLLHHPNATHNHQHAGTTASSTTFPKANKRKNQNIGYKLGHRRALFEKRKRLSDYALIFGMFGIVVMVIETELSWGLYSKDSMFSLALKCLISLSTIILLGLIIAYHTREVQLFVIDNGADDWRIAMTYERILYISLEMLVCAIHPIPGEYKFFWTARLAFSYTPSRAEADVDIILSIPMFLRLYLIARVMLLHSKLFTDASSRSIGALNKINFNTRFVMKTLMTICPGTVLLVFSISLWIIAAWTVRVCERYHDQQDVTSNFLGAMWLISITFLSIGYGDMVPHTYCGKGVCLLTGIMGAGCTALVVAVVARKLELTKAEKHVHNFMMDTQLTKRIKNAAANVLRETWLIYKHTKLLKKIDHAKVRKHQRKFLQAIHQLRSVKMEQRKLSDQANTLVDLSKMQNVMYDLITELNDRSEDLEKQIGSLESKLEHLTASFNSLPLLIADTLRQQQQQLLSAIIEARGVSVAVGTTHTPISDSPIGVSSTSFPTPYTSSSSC

Compound | EC50 (KCa2.2) [µM] | EC50 (KCa2.3) [µM] | EC50 (KCa3.1 channel) [nM] | Tolerability [1] | Selectivity for KCa3.1 over KCa2 channels [2] | Effect on blood pressure [3] | Tolerability [4] | concentration at 14 days ([5]; kidney) [ng/g] | concentration at 14 days ([5]; liver) [ng/g] | Change in serum aspartate aminotransferase (AST) vs vehicle [6] | Mouse body weight loss vs vehicle [6] | solubility at 24 h [7] | Cmax relative to EC50 for KCa3.1 activation ([8]; at 15 min) | MRTlast ([8]; female BALB/c mice, plasma) [h] | circulating half-life (t1/2) ([8]; female BALB/c mice, plasma) [h] | Cmax ([8]; female, BALB/c, mouse, plasma, ip, 30 mg/kg, peak plasma concentration (Cmax), female BALB/c mice, at 15 min)
Nc1nc2c(cc(C(F)(F)F)c3ncccc32)s1 [NKV-104, 5-(trifluoromethyl)thiazolo[4,5-f]quinolin-2-amine] | 11.9 | 29.3 | 1700 |  |  |  |  |  |  |  |  |  |  |  |  | 
Nc1nc2c(ccc3ccccc32)s1 [SKA-31, Naphtho[1,2-d]thiazol-2-ylamine] |  |  |  | well-tolerated | lacked selectivity | lowered blood pressure | well-tolerated |  |  |  |  |  |  |  |  | 
Cc1cc2sc(N)nc2c2cccnc12 [SKA-346, 5-methyl-[1,3]thiazolo[4,5-f]quinolin-2-amine] |  |  | 1900 |  |  |  |  | 60.7 | 22.5 | did not cause any significant change | no significant mouse body weight loss | 40600 µg/mL and 189000 µM | about 15 times | 4.82 | 2.84 | 6290 ng/mL and 29.2 µM
